Tests used:
[1] = Plasma pharmacokinetics of ARRY-520; format: in vivo, human; conditions: human, plasma, intravenous
[2] = system: patients with advanced or refractory myeloid leukemias; assay: Phase 1 dose-escalation: safety, DLT and MTD; format: in vivo
[3] = system: relapsed or refractory AML or high-grade myelodysplastic syndromes; assay: Clinical efficacy; format: in vivo, human
Summary of the method: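 Open-label, multicentre dose escalation in patients ≥17 y (ECOG 0–2). Test compound given IV over 1 h, on Day 1 (from 2.5 mg/m2) or on Days 1, 3 and 5 (from 0.8 mg/m2/day). Escalation steps were 50%, then 30%. Complete and partial remissions were scored during induction and later cycles; MDS used modified IWG criteria. Hydroxyurea was allowed during days 1–14.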

HCT15 = HCT15 subcutaneous xenograft, mouse; cited from earlier work
K562 = K562 subcutaneous xenograft, mouse; cited from earlier work
HCT-116 = HCT-116 subcutaneous xenograft, mouse; cited from earlier work

CON(C)C(=O)N1N=C(c2cc(F)ccc2F)S[C@@]1(CCCN)c1ccccc1 [ARRY-520]
Cmax ([1]; 3.6 mg/m^2, Cmax, Schedule 2, Cycle 1 Day 5, 3.6 mg/m^2 (N=1), geometric mean): 199 ng/mL
MRT ([1]; 3.6 mg/m^2, MRT, Schedule 2, Cycle 1 Day 5, 3.6 mg/m^2 (N=1), median (min-max)): 152 h
Tmax ([1]; 3.6 mg/m^2, Tmax, Schedule 2, Cycle 1 Day 1, 3.6 mg/m^2 (N=1), median (min-max)): 1 h
Tmax ([1]; 3.6 mg/m^2, Tmax, Schedule 2, Cycle 1 Day 5, 3.6 mg/m^2 (N=1), median (min-max)): 1.08 h
Vd ([1]; 3.6 mg/m^2, Vss, Schedule 2, Cycle 1 Day 1, 3.6 mg/m^2 (N=1), mean): 278 L
Vd ([1]; 3.6 mg/m^2, Vss, Schedule 2, Cycle 1 Day 5, 3.6 mg/m^2 (N=1), mean): 202 L
half-life ([1]; 3.6 mg/m^2, t1/2, Schedule 2, Cycle 1 Day 1, 3.6 mg/m^2 (N=1), median (min-max)): 18.7 h
half-life ([1]; 3.6 mg/m^2, t1/2, Schedule 2, Cycle 1 Day 5, 3.6 mg/m^2 (N=1), median (min-max)): 108 h
AUC(0-inf) ([1]; 3.75 mg/m^2): 1480 ng·h/mL
clearance ([1]; 3.75 mg/m^2, CL, Schedule 1, Cycle 1 Day 1, 3.75 mg/m^2 (N=1), geometric mean): 113 mL/min
Cmax ([1]; 3.75 mg/m^2, Cmax, Schedule 1, Cycle 1 Day 1, 3.75 mg/m^2 (N=1), geometric mean): 31.1 ng/mL
MRT ([1]; 3.75 mg/m^2, MRT, Schedule 1, Cycle 1 Day 1, 3.75 mg/m^2 (N=1), median (min-max)): 127 h
Tmax ([1]; 3.75 mg/m^2, Tmax, Schedule 1, Cycle 1 Day 1, 3.75 mg/m^2 (N=1), median (min-max)): 1 h
Vd ([1]; 3.75 mg/m^2, Vss, Schedule 1, Cycle 1 Day 1, 3.75 mg/m^2 (N=1), mean): 857 L
half-life ([1]; 3.75 mg/m^2, t1/2, Schedule 1, Cycle 1 Day 1, 3.75 mg/m^2 (N=1), median (min-max)): 100 h
AUC(0-inf) ([1]; 4.5 mg/m^2): 3000 ng·h/mL
clearance ([1]; 4.5 mg/m^2, CL, Schedule 1, Cycle 1 Day 1, 4.5 mg/m^2 (N=4), geometric mean (geometric %CV)): 49.2 mL/min
Cmax ([1]; 4.5 mg/m^2, Cmax, Schedule 1, Cycle 1 Day 1, 4.5 mg/m^2 (N=4), geometric mean (geometric %CV)): 53.4 ng/mL
MRT ([1]; 4.5 mg/m^2, MRT, Schedule 1, Cycle 1 Day 1, 4.5 mg/m^2 (N=4), median (min-max)): 142 h
Tmax ([1]; 4.5 mg/m^2, Tmax, Schedule 1, Cycle 1 Day 1, 4.5 mg/m^2 (N=4), median (min-max)): 1.01 h
Vd ([1]; 4.5 mg/m^2, Vss, Schedule 1, Cycle 1 Day 1, 4.5 mg/m^2 (N=4), mean (%CV)): 340 L
half-life ([1]; 4.5 mg/m^2, t1/2, Schedule 1, Cycle 1 Day 1, 4.5 mg/m^2 (N=4), median (min-max)): 100 h
AUC(0-inf) ([1]; 5.6 mg/m^2): 2520 ng·h/mL
clearance ([1]; 5.6 mg/m^2, CL, Schedule 1, Cycle 1 Day 1, 5.6 mg/m^2 (N=2), geometric mean): 71.7 mL/min
Cmax ([1]; 5.6 mg/m^2, Cmax, Schedule 1, Cycle 1 Day 1, 5.6 mg/m^2 (N=2), geometric mean): 49.6 ng/mL
MRT ([1]; 5.6 mg/m^2, MRT, Schedule 1, Cycle 1 Day 1, 5.6 mg/m^2 (N=2), median (min-max)): 131 h
Tmax ([1]; 5.6 mg/m^2, Tmax, Schedule 1, Cycle 1 Day 1, 5.6 mg/m^2 (N=2), median (min-max)): 0.959 h
Vd ([1]; 5.6 mg/m^2, Vss, Schedule 1, Cycle 1 Day 1, 5.6 mg/m^2 (N=2), mean): 515 L
half-life ([1]; 5.6 mg/m^2, t1/2, Schedule 1, Cycle 1 Day 1, 5.6 mg/m^2 (N=2), median (min-max)): 92.5 h
clearance ([1]; CL, Schedule 1, Cycle 1 Day 1, Schedule Total (N=10), geometric mean (geometric %CV)): 56 mL/min
clearance ([1]; CL, Schedule 2, Cycle 1 Day 1, Schedule Total (N=18), geometric mean (geometric %CV)): 119 mL/min
clearance ([1]; CL, Schedule 2, Cycle 1 Day 5, Schedule Total (N=18), geometric mean (geometric %CV)): 19.8 mL/min
clearance ([1]; CL, range across cohorts, Schedule 1, Cycle 1): 44.8 to 113 mL/min
MRT ([1]; MRT, Schedule 1, Cycle 1 Day 1, Schedule Total (N=10), median (min-max)): 127 h
Tmax ([1]; Tmax, Schedule 1, Cycle 1 Day 1, Schedule Total (N=10), median (min-max)): 1 h
Tmax ([1]; Tmax, Schedule 2, Cycle 1 Day 1, Schedule Total (N=18), median (min-max)): 1 h
Tmax ([1]; Tmax, Schedule 2, Cycle 1 Day 5, Schedule Total (N=18), median (min-max)): 1 h
Vd ([1]; Vss, Schedule 1, Cycle 1 Day 1, Schedule Total (N=10), mean (%CV)): 446 L
Vd ([1]; Vss, Schedule 2, Cycle 1 Day 1, Schedule Total (N=18), mean (%CV)): 306 L
Vd ([1]; Vss, Schedule 2, Cycle 1 Day 5, Schedule Total (N=18), mean (%CV)): 191 L
clearance ([1]; clearance, plasma PK, abstract summary): ~50 mL/min
clearance ([1]; geometric mean CL, Schedule 1, Cycle 2, all patients, N=4): 50.3 mL/min
MRT ([1]; median MRT, Schedule 1): 127 h
half-life ([1]; median terminal t1/2, plasma PK, summary): > 90 h
half-life ([1]; t1/2, Schedule 1, Cycle 1 Day 1, Schedule Total (N=10), median (min-max)): 98.6 h
half-life ([1]; t1/2, Schedule 2, Cycle 1 Day 1, Schedule Total (N=18), median (min-max)): 26.1 h
MTD, total dose ([2]; Schedule 2 (Days 1, 3 and 5)): 4.5 mg/m^2
died within 30 days following discontinuation of ARRY-520, % ([2]; all patients): 17%
died within 30 days following discontinuation of ARRY-520, patients n ([2]; all patients): 6
Grades 3 or 4 reversible drug-related myelosuppression, patients ([2]; human, in vivo): 33/36
adverse events leading to discontinuation, % of patients ([2]; human, in vivo): 8%
adverse events leading to discontinuation, patients n ([2]; human, in vivo): 3
asymptomatic Grade 1 QTc prolongation, % of patients ([2]; human, in vivo): 22%
asymptomatic Grade 1 QTc prolongation, patients n ([2]; human, in vivo): 8
asymptomatic Grade 2 QTc prolongation, % of patients ([2]; human, in vivo): 3%
asymptomatic Grade 2 QTc prolongation, patients n ([2]; human, in vivo): 1
drug-related SAE bacteremia, % ([2]; human, in vivo): 3%
drug-related SAE diarrhea, % ([2]; human, in vivo): 3%
drug-related SAE exfoliative rash, % ([2]; human, in vivo): 3%
drug-related SAE hyperbilirubinemia, % ([2]; human, in vivo): 3%
drug-related SAE neutropenic fever, % ([2]; human, in vivo): 8%
drug-related SAE palmar-plantar erythrodysesthesia, % ([2]; human, in vivo): 6%
drug-related SAE pancytopenia, % ([2]; human, in vivo): 3%
drug-related SAE stomatitis, % ([2]; human, in vivo): 3%
patients with one or more SAEs related to study drug, % ([2]; human, in vivo): 28%
Dose-limiting toxicities (DLT) ([2]; in vivo): mucositis, exfoliative rash, hand-foot syndrome and hyperbilirubinemia
Neurotoxicity ([2]; in vivo): not observed
other clinically significant ECG changes ([2]; in vivo): No other clinically significant ECG changes were observed
partial response, % ([3]; 34 patients with efficacy data): 3%
partial response, patients n ([3]; 34 patients with efficacy data): 1
complete remissions ([3]; heavily pretreated relapsed/refractory AML or MDS): did not observe complete remissions
anti-cancer efficacy (HCT15): demonstrated anti-cancer efficacy
anti-cancer efficacy (K562): demonstrated anti-cancer efficacy
anti-cancer efficacy (HCT-116): demonstrated anti-cancer efficacy

Reference: PMC4984525 (Cancer, 2011)
